eIF4H FP inh: inhibitors of RNA binding by human eIF4H. eIF4H fluorescence polarization binding assay. inhibition, % at 35 µM. actives 0.94% (n = 290,000);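 further: calls also rest on retests at 20 µM and on dose response follow-up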
core dimer inh: blocks dimerization of HCV core protein; inhibition, % at 5 µM; TR-FRET GST/Flag-core106 dimerization, 1536-well; actives 0.33% (n = 300,000);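 active means inhibition above the mean of all tested compounds plus 3 SD, set per screening campaign, cut at about 45% in these data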
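Assay system: Tagged HCV core106 pair (GST and Flag) | Buffer or medium: KF-containing HEPES buffer, pH 7.45, DTT, CHAPS, BSA | Also added: Eu donor and XL665 acceptor anti-tag antibodies | Dosing: One concentration, 5 µM, in 0.5% DMSO | Timing: 4 h at 22.5 °C | Technique: TR-FRET 671 and 617 nm emission | Repeats: Singlicate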
MLLE-PAM2 inh: inhibitors of microRNA-mediated deadenylation, human PABP1 MLLE binding. inhibition, % at 20 µM. GST-MLLE / FITC-PAM2 fluorescence polarization. actives 0.36% (n = 360,000). P11940; in the data active means inhibition above about 35%, passing the limit was not always enough
Target sequence (P11940 whole entry, looked up): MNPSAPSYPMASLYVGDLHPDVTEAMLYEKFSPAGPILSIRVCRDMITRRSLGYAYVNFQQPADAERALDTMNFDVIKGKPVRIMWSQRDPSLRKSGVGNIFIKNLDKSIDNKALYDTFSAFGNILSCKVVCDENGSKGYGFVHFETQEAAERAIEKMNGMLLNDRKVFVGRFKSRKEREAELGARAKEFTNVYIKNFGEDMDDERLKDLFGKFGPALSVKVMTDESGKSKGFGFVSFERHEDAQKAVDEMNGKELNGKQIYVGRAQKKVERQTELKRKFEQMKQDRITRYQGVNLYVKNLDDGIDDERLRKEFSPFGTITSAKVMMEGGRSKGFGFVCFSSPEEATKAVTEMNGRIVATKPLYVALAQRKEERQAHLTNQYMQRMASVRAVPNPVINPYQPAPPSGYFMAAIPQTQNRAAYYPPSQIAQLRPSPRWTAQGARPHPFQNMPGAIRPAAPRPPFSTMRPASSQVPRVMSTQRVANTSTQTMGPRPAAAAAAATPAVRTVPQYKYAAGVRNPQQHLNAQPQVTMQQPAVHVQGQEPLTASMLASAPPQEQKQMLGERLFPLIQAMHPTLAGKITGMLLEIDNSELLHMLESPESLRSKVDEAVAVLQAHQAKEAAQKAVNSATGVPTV
FID counter: displaces DNA intercalator in HCV helicase counter-screen. DNA fluorescent intercalator displacement, fluorescence. inhibition, % at 7.9 µM. actives 0.17% (n = 290,000); in the data active means inhibition above about 37%;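 further: higher means more ethidium bromide displaced from hairpin DNA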
PABP polyA inh: blocks human PABP binding to poly(A) RNA; actives 1% (n = 290,000); fluorescence polarization; AID 2014; inhibition, % at 35 µM;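 further: calls also rest on retests at 20 µM and on dose response follow-up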
HCV NS3 hel inh: HCV NS3 helicase inhibition | NS3 helicase DNA unwinding, Cy5 molecular beacon fluorescence | inhibition, % at 10.9 µM | actives 0.56% (n = 290,000) | AID 1800;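 active means inhibition above the mean of all tested compounds plus 3 SD, set per campaign, cut at about 35% in these data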
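Assay system – hepatitis C virus NS3 helicase domain fragment enzyme · Buffer or medium – MOPS pH 6.5, MgCl2, DTT, Tween20, BSA · Reagent – Cy5/quencher beacon DNA duplex and ATP to start · Compound – single 10.9 µM dose · Timing – 1 h at 25 °C · Technique – Cy5 beacon fluorescence read at start and 1 h · Measure – % inhibition of unwinding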
Of the large screens only hits and unclear results are named; the others gave an inactive call. This is a sample that favours compounds with a hit; in the whole collection about 2% have one here. Unless noted, how the calls were made is not given here.

CCNc1ccccc(C(=O)/C=C/c2ccc3c(c2)OCO3)c1=O	core dimer inh 50.2
C=CCOc1ccc(/C=N/NC(=O)c2c(C)nc3ccc(Cl)cn23)cc1	none
COc1cccc(CCNc2ccc(N3C(=O)CC(C)C3=O)cc2[N+](=O)[O-])c1 (stereo unspecified)	none
Cc1cccc(NC(=O)CN2C(=O)S/C(=C\c3ccc(-c4cccc(C(=O)O)c4C)o3)C2=O)c1	eIF4H FP inh 92 (no result: MLLE-PAM2 inh)
C#CCOCCOCCOCCNc1nc(N2CCN(C(=O)[C@H]([C@@H](C)CC)n3cc([C@@H](N)Cc4ccc(O)cc4)nn3)CC2)nc(N2CCN(C(=O)[C@H](CCCCN)n3cc([C@@H](N)C(C)CC)nn3)CC2)n1 (stereo partly specified)	FID counter 43
Cc1cc(/C=C2\SC(=Nc3ccccc3)NC2=O)c(C)n1-c1ccc(S(N)(=O)=O)cc1	core dimer inh 63
CC(C)(C)NC(=O)CON=C1c2ccccc2-c2ccccc21	none
CCN1CSC(=S)N(Cc2ccc(OC)cc2)C1	MLLE-PAM2 inh 39.8
Cc1nc2nc(C)c(C)nc2nc1C	none (no result: eIF4H FP inh, core dimer inh, FID counter, PABP polyA inh, HCV NS3 hel inh)
Cc1cc(C)c2c(=O)[nH]c(SCC(=O)N(C)C)nc2n1	FID counter 75.2
CC(C)N1CC2=C(OC(N)=C(C#N)C2c2cccnc2)/C(=C/c2cccnc2)C1 (stereo unspecified)	eIF4H FP inh 88.4, PABP polyA inh 92.5
COc1cccc(/C=N/Nc2ncnc3c2[nH]c2ccc(C)cc23)c1OC	core dimer inh 49
O=C(c1ccco1)N1CCN(C(=O)c2ccccc2[N+](=O)[O-])CC1	none
CC1C/C(=C/c2ccncc2)C(=O)/C(=C/c2ccncc2)C1 (stereo unspecified)	none
Cc1cc(NC(=O)c2ccc(N3CCCC3)c([N+](=O)[O-])c2)no1	core dimer inh 48.5
CCCCN(C(=O)c1ccccc1Br)C(c1ccc(OC)cc1)c1nc2ccccc2[nH]1 (stereo unspecified)	none (no result: eIF4H FP inh, core dimer inh, FID counter, PABP polyA inh, HCV NS3 hel inh)
COc1ccc(-c2nc(C)ncc2-c2csc(C)n2)c(O)c1	eIF4H FP inh 73.0, PABP polyA inh active
CC(=O)c1cccc(NC(=O)c2ccc(-n3cncn3)c3ccoc23)c1	none (no result: eIF4H FP inh, core dimer inh, FID counter, PABP polyA inh, HCV NS3 hel inh)
O=C(COc1ccccc1C(=O)N/N=C\c1ccc(O)c(O)c1)N/N=C/c1ccc(O)c(O)c1	eIF4H FP inh 74.3, PABP polyA inh 41.7
O=[N+]([O-])c1cc(C2Nc3cccc4cccc(c34)N2)ccc1Cl	none
OC1=C(O)c2nc3cc(F)ccc3nc21	FID counter 38
O=C(Cc1cccs1)Nc1nnc(Cc2ccccc2)s1	core dimer inh 83
CN1CCc2c(sc3nc(SCC(N)=O)n(-c4ccccc4)c(=O)c23)C1	eIF4H FP inh 122, PABP polyA inh 103
O=C(NC1CCSC1=O)C1CC(=O)N(c2ccc(F)cc2)C1 (stereo unspecified)	none
CCOc1ccccc1CN1CCC(CO)(CCOc2ccccc2)CC1	FID counter 42.1
O=C(O)[C@H]1Cc2ccccc2CN1S(=O)(=O)c1ccc(F)cc1	none
Cc1cccn2c(=O)c(/C=C(\C#N)S(=O)(=O)c3ccccc3)c(N3CCN(Cc4ccccc4)CC3)nc12	eIF4H FP inh 78, PABP polyA inh 59
O=c1c2ccccc2[nH]c2ccc(O)cc12	eIF4H FP inh 92, PABP polyA inh 68
O=C1Cc2cc(S(=O)(=O)N3CCN(c4ccc(O)cc4)CC3)ccc2N1	none (no result: eIF4H FP inh, core dimer inh, FID counter, PABP polyA inh, HCV NS3 hel inh)
Cc1ccc(NC(=O)NNS(=O)(=O)c2ccc(Br)cc2)cc1	none
O=C(N/N=C/c1ccc(N2CCOCC2)cc1)c1ccccc1OCCOc1ccccc1	eIF4H FP inh 104.3, PABP polyA inh active
CC(C)C(=O)N(c1ccc2oc(=O)sc2c1)S(=O)(=O)c1ccccc1	none
Nc1nc(-c2ccc3c(c2)CCO3)cs1	PABP polyA inh 91
CN(C)CCCNCCCCNC(=O)/C=N/O	PABP polyA inh 61
COc1ccc(NC(=O)c2ccc(-c3ccc([N+](=O)[O-])cc3)o2)cc1OC	none
CC(=O)c1cccc(NC(=O)CN2C(=O)C(=O)N(Cc3ccco3)C2=O)c1	none (no result: eIF4H FP inh, core dimer inh, FID counter, PABP polyA inh, HCV NS3 hel inh)
COc1cc(OCC(=O)NC(C)C)cc2c1C(=O)O[C@@H](C)CCCC(=O)CCCCC2	none
Cc1cc(C)n(CCc2nc(-c3cccs3)cs2)n1	none
Oc1ccc(/C=N\Nc2cc(N3CCOCC3)nc(N3CCOCC3)n2)c(O)c1	none
COc1cc(C)ccc1S(=O)(=O)NC(=O)C1(C)CCN1C(=O)c1ccc(C2CCCCC2)cc1 (stereo unspecified)	none (no result: eIF4H FP inh, core dimer inh, FID counter, PABP polyA inh, HCV NS3 hel inh)
COc1cc2c(c(OCC(=O)NC(C)C)c1)C(=O)O[C@@H](C)CCCC(=O)CCCCC2	MLLE-PAM2 inh 52
CC(=O)Nc1cccc(/C(C)=N/Nc2ccc(S(=O)(=O)Nc3ccccc3C(=O)O)cc2[N+](=O)[O-])c1	none (no result: eIF4H FP inh, core dimer inh, FID counter, PABP polyA inh, HCV NS3 hel inh)
Cc1cc(C)cc(NC(=O)[C@H](Cc2c[nH]c3ccccc23)NC(=O)[C@@H]2Cc3ccccc3CN2)c1	FID counter 40
CC(C)[C@H](NC(=O)OCc1ccccc1)C(=O)OCC(=O)NCc1ccco1	none (no result: eIF4H FP inh, core dimer inh, FID counter, PABP polyA inh, HCV NS3 hel inh)
O=C(NCc1ccccc1CN1CCCC1)c1ccc(Cl)c(S(=O)(=O)N2CCCC2)c1	none (no result: eIF4H FP inh, core dimer inh, FID counter, PABP polyA inh, HCV NS3 hel inh)
N#CCN1CCC(c2cc(-c3ccco3)n[nH]2)CC1	none (no result: MLLE-PAM2 inh)
Cc1cc(O)c(/C=N/c2ccccn2)c(=O)o1	none
O=[N+]([O-])c1cc(/C=N\Nc2nccs2)ccc1O	eIF4H FP inh 93.0, PABP polyA inh 92.2 (no result: core dimer inh, MLLE-PAM2 inh)
Cn1cnnc1SCC(=O)Nc1sc2c(c1C(N)=O)CCC2	eIF4H FP inh 76.1, PABP polyA inh 50.0
CCOCc1cnc(C)nc1NCC(=O)c1c(C)[nH]c2ccc(OC)cc12	eIF4H FP inh active, PABP polyA inh 54
Cc1ccc(-n2c(C)cc(/C=N/NC(=O)Cn3c4ccccc4c(=O)c4ccccc43)c2C)cc1	core dimer inh 68
CCc1nc2c(OCCOc3ccc(F)cc3)cccn2c1N(C)C(=O)c1ccc(OC)cc1	none (no result: eIF4H FP inh, core dimer inh, FID counter, PABP polyA inh, HCV NS3 hel inh)
COCCCNC(=O)c1cc2cc(Br)ccc2oc1=O	none
O=c1cc(CN2CCc3ccccc32)nc2sccn12	core dimer inh 86
CCOC(=O)/C=C(\C)Sc1cc(O)c2ccccc2c1O	MLLE-PAM2 inh 61.6 (no result: core dimer inh)
OC(c1ccccc1)(c1nc(-c2ccc(Cl)cc2)cs1)C(F)(F)F (stereo unspecified)	none (no result: eIF4H FP inh, core dimer inh, FID counter, PABP polyA inh, HCV NS3 hel inh)
O=C1CC(=O)NC(SCC(=O)Nc2ccccc2[N+](=O)[O-])=N1	eIF4H FP inh 78.4, PABP polyA inh 59.8
C=C(C)C(=O)Nc1cccc(C2=NOC3(C2)C[C@H](C(N)=O)N(C(=O)CC#N)C3)c1 (stereo partly specified)	eIF4H FP inh 89 (no result: MLLE-PAM2 inh, FID counter, HCV NS3 hel inh)

High-throughput results deposited in PubChem BioAssay by several laboratories.
